Screening data (PubChem BioAssay)
STEP inh – STEP (human) phosphatase inhibition | AID 588621 | recombinant STEP, OMFP fluorogenic substrate, fluorescence | 360,000 compounds, 0.25% hits | P54829 | inhibition, % at 20 µM;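 active means inhibition at 20 µM, scaled per plate between control wells, above about 37%, limit read from the data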
Target sequence (P54829 whole entry, looked up): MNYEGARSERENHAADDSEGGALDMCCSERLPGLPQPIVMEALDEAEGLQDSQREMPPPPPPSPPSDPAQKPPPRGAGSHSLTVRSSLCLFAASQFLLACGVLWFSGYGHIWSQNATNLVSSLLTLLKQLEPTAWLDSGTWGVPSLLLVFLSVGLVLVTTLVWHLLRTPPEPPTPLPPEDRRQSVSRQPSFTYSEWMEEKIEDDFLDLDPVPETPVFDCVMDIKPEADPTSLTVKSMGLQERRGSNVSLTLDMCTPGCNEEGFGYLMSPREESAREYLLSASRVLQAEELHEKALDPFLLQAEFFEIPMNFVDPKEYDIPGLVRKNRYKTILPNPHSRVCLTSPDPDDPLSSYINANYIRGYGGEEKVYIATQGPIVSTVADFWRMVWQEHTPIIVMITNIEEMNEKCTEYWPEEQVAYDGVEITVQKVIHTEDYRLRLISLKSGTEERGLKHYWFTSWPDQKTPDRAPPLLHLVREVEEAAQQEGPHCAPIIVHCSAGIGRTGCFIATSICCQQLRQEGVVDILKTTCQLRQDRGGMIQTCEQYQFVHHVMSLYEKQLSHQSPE
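material = STEP tyrosine phosphatase | reagent = fluorogenic phosphatase substrate OMFP at 25 µM final | doses = single compound dose of 20 µM, 1% DMSO final | schedule = 20 min reaction, room temperature, in the dark | measured by = fluorescence, 480/540 nm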
SUMO HTRF inh – blocks human SUMOylation mediated by UBC9 | P63279 | inhibition, % at 35 µM | 290,000 compounds, 0.36% hits | HTRF SUMOylation assay, SAE1/SAE2 + UBC9, in vitro; in the data active means inhibition above about 50%, passing the limit was not always enough
Scp-1 inhibitor – blocks human Scp-1 phosphatase activity | Recombinant Scp1, phosphopeptide, malachite green phosphate absorbance | Q9GZU7 | 340,000 compounds, 0.88% hits | inhibition, % at 20 µM;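 active means inhibition above about 50% at 20 µM, limit read from the data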
Target sequence (Q9GZU7 76-261 limits assumed): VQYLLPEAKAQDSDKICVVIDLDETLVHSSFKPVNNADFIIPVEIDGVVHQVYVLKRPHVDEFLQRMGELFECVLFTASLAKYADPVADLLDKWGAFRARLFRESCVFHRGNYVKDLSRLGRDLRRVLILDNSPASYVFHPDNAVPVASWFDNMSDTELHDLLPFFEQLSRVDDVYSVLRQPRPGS
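Incubation: 45 min enzyme reaction at room temperature / System: truncated SCP-1 phosphatase (76-261aa) / Reagent: Phospho 17-mer peptide substrate / Buffer or medium: Acidic Tris acetate buffer with magnesium and detergent / Signal: absorbance at 630 nm / Doses: one concentration, 20 µM, with 1.0% DMSO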
LMPTP inh – blocks human LMPTP phosphatase; P24666; recombinant LMPTP-A, OMFP fluorogenic substrate, fluorescence intensity; inhibition, % at 20 µM; 360,000 compounds, 0.22% hits;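 active means compounds that cut the enzyme signal by at least half of the control window in the single-dose screen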
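material = LMPTP-A | quantity = 0.625 nM enzyme | reagent = OMFP substrate, 400 µM final | buffer or medium = Bis-Tris pH 6.0, DTT, detergent | detection = endpoint fluorescence intensity from OMFP dephosphorylation | dosing = single 20 µM dose | read-out basis = % inhibition relative to no-enzyme and uninhibited control wells | control set = no-enzyme and uninhibited controls | timing = 50 min at room temperature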
DNMT1 inh – DNMT1 (human) enzyme inhibition | AID 588458 | DNMT1 molecular beacon, Hinp1I cleavage, fluorescence | 360,000 compounds, 0.83% hits | inhibition (reported as % activation of signal), % at 10 µM; in the data active means inhibition above about 50%
SUMO1 PPI mod – alters human SUMO1 binding to SIM partners | P63165 | SUMO1 binding to a labelled peptide, TR-FRET, 1 h | inhibition, % at 20 µM | 360,000 compounds, 0.33% hits | AID 602429; in the data active means inhibition above about 37%
Scp1 confirm – Scp-1 (human) inhibition, single-dose confirmed; shares compounds with Scp-1 inhibitor; recombinant SCP-1 catalytic domain, phosphate release, malachite green absorbance; inhibition, % at 20 µM; 2,500 compounds, 61% hits; AID 540281
Scp-1 MG ctr – colorimetric interference in Scp-1 counter-screen; Colorimetric interference counterscreen, malachite green absorbance 630 nm; 2,500 tested, under 10 active; shares compounds with Scp-1 inhibitor; apparent inhibition (interference), % at 20 µM;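 further: compounds added after enzyme reaction finished so only phosphate colour detection is probed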
Scp-1 Tm shift – validation of human Scp-1 inhibitors by thermal shift binding; 1,500 compounds, 25% hits; Recombinant SCP1, Sypro Orange thermal shift Tm; shares compounds with Scp-1 inhibitor; thermal shift relative to vanadate control, % at 40 µM;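 active means substances whose mean melting-temperature shift, as a percentage of the reference inhibitor's shift, reaches about 5.3%, limit read from the data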
A number is an active result. Compounds with a hit are over-represented: about 1.9% of the library has one in this group of screens.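 How the source made its calls, unless noted: active means inhibition of at least 30% at 20 µM; inactive means the rest.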

What do the screens show for `C/C(=N\NC(=O)c1cc(-c2cccc([N+](=O)[O-])c2)n[nH]1)c1ccccc1O`?
STEP inh: 96.8; SUMO HTRF inh: inactive; Scp-1 inhibitor: 95.8; LMPTP inh: inactive; DNMT1 inh: 60.1; SUMO1 PPI mod: inactive; Scp1 confirm: 85.3; Scp-1 MG ctr: inactive; Scp-1 Tm shift: 6.3

How did COc1ccc(NC(=O)CS(=O)CC(=O)Nc2cccnc2)cc1 (stereo not drawn) do in these assays?
STEP inh: inactive; SUMO HTRF inh: inactive; Scp-1 inhibitor: inactive; LMPTP inh: inactive; DNMT1 inh: inactive; SUMO1 PPI mod: inactive

How did CC(=O)Nc1ccc(S(=O)(=O)N/N=C/c2ccc(C)o2)cc1 do in these assays?
STEP inh: inactive; SUMO HTRF inh: inactive; Scp-1 inhibitor: 67; LMPTP inh: inactive; DNMT1 inh: inactive; SUMO1 PPI mod: inactive; Scp1 confirm: inactive; Scp-1 MG ctr: inactive

How did CCCCN(C(=O)c1cccc(S(=O)(=O)N2CCCCC2)c1)C1CCS(=O)(=O)C1 (stereo not drawn) do in these assays?
STEP inh: inactive; SUMO HTRF inh: inactive; Scp-1 inhibitor: inactive; LMPTP inh: inactive; DNMT1 inh: inactive; SUMO1 PPI mod: inactive

Results for O=C(c1ccc(CNS(=O)(=O)c2ccc(F)cc2)cc1)N1CCCCCC1 ?
STEP inh: inactive; LMPTP inh: inactive; DNMT1 inh: inactive; SUMO1 PPI mod: inactive

What do the screens show for `C[C@H](CO)N1C[C@H](C)[C@@H](CN(C)C(=O)Nc2ccc(C(F)(F)F)cc2)Oc2c(NC(=O)c3ccncc3)cccc2C1=O`?
STEP inh: inactive; Scp-1 inhibitor: 88; LMPTP inh: inactive; DNMT1 inh: inactive; SUMO1 PPI mod: inactive; Scp1 confirm: inactive; Scp-1 MG ctr: inactive

What do the screens show for `Cc1csc(NC(=O)CSc2sc3c(O)cc(=O)[nH]c3c2C#N)n1`?
STEP inh: inactive; SUMO HTRF inh: inactive; Scp-1 inhibitor: 68; LMPTP inh: inactive; DNMT1 inh: inactive; SUMO1 PPI mod: inactive; Scp1 confirm: 53; Scp-1 MG ctr: inactive; Scp-1 Tm shift: 12

What do the screens show for `CCc1nnc(NC(=O)C2(C)COC(c3ccccc3)OC2)s1` (stereo not drawn)?
STEP inh: inactive; SUMO HTRF inh: inactive; Scp-1 inhibitor: 55; LMPTP inh: inactive; DNMT1 inh: inactive; SUMO1 PPI mod: inactive; Scp1 confirm: inactive; Scp-1 MG ctr: inactive

How did O=C(O)C1C2C=CC(C2)C1C(=O)Nc1ccccc1Br (stereo not drawn) do in these assays?
STEP inh: 44; SUMO HTRF inh: inactive; Scp-1 inhibitor: 69; LMPTP inh: inactive; DNMT1 inh: inactive; SUMO1 PPI mod: inactive; Scp1 confirm: 58; Scp-1 MG ctr: inactive; Scp-1 Tm shift: inactive

How did CCc1ccc(NC(=O)CC2C(=O)NCCN2C(=O)c2ccc(F)cc2)cc1 (stereo not drawn) do in these assays?
STEP inh: inactive; SUMO HTRF inh: inactive; Scp-1 inhibitor: inactive; LMPTP inh: inactive; DNMT1 inh: inactive; SUMO1 PPI mod: inactive; Scp1 confirm: inactive; Scp-1 MG ctr: inactive

What do the screens show for `CC(C)CCNC(=O)C1(C)CCN1Cc1ccc2ccccc2c1` (stereo not drawn)?
STEP inh: inactive; LMPTP inh: inactive; DNMT1 inh: inactive; SUMO1 PPI mod: inactive

Results for COC(=O)c1cc(Br)c(=O)n(-c2cccc(F)c2)c1 ?
STEP inh: inactive; SUMO HTRF inh: inactive; Scp-1 inhibitor: inactive; LMPTP inh: inactive; DNMT1 inh: inactive; SUMO1 PPI mod: inactive

What do the screens show for `NC1=NC(=O)C(CC(=O)c2ccc(Cl)cc2)S1` (stereo not drawn)?
STEP inh: inactive; SUMO HTRF inh: inactive; Scp-1 inhibitor: inactive; LMPTP inh: inactive; DNMT1 inh: inactive; SUMO1 PPI mod: inactive

Results for CCOc1ccc(CCNC(=O)/C=C/c2ccco2)cc1OCC ?
STEP inh: inactive; SUMO HTRF inh: inactive; Scp-1 inhibitor: 67; LMPTP inh: inactive; DNMT1 inh: inactive; SUMO1 PPI mod: inactive; Scp1 confirm: inactive; Scp-1 MG ctr: inactive

What do the screens show for `CCCCN(C(=O)CCCc1nc2ccccc2s1)c1c(N)n(CC(C)C)c(=O)[nH]c1=O`?
STEP inh: inactive; Scp-1 inhibitor: inactive; LMPTP inh: inactive; DNMT1 inh: inactive; SUMO1 PPI mod: inactive

Results for COc1ccc(NC(=O)CS(=O)CC(=O)Nc2ccc(NC(C)=O)cc2)cc1 (stereo not drawn) ?
STEP inh: 41; SUMO HTRF inh: inactive; Scp-1 inhibitor: 79; LMPTP inh: inactive; DNMT1 inh: inactive; SUMO1 PPI mod: inactive; Scp1 confirm: 68; Scp-1 MG ctr: inactive; Scp-1 Tm shift: inactive

What do the screens show for `O=C(Nc1ccccc1F)NC1CCCCCCC1`?
STEP inh: inactive; SUMO HTRF inh: inactive; Scp-1 inhibitor: inactive; LMPTP inh: inactive; DNMT1 inh: inactive; SUMO1 PPI mod: inactive

Results for CN(Cc1cnc2nc(N)nc(N)c2n1)c1ccc(C(=O)NC(CCC(=O)O)C(=O)O)cc1 (stereo not drawn) ?
STEP inh: inactive; Scp-1 inhibitor: 62; LMPTP inh: inactive; DNMT1 inh: inactive; SUMO1 PPI mod: inactive; Scp1 confirm: 70; Scp-1 MG ctr: inactive; Scp-1 Tm shift: inactive

Results for Cc1ccc(C(=O)N/N=C\C=C\c2ccc(Br)cc2)cn1 ?
STEP inh: inactive; SUMO HTRF inh: inactive; Scp-1 inhibitor: 72; LMPTP inh: inactive; DNMT1 inh: inactive; SUMO1 PPI mod: inactive; Scp1 confirm: 48; Scp-1 MG ctr: inactive; Scp-1 Tm shift: inactive

What do the screens show for `Cc1ccc(S(=O)(=O)N2CCCC2C(=O)OCc2ccco2)cc1` (stereo not drawn)?
STEP inh: inactive; SUMO HTRF inh: inactive; Scp-1 inhibitor: 77; LMPTP inh: inactive; DNMT1 inh: inactive; SUMO1 PPI mod: inactive; Scp1 confirm: 69; Scp-1 MG ctr: inactive; Scp-1 Tm shift: inactive

Results for Cc1cc(C(=O)NCC(c2cccs2)N2CCOCC2)ccc1[N+](=O)[O-] (stereo not drawn) ?
STEP inh: inactive; SUMO HTRF inh: inactive; Scp-1 inhibitor: inactive; LMPTP inh: inactive; DNMT1 inh: inactive; SUMO1 PPI mod: inactive

What do the screens show for `CC(=O)c1c(C)n(C)c2ccc(OC(=O)c3ccc([N+](=O)[O-])cc3)cc12`?
STEP inh: inactive; SUMO HTRF inh: inactive; Scp-1 inhibitor: 59; LMPTP inh: inactive; DNMT1 inh: inactive; SUMO1 PPI mod: inactive; Scp1 confirm: inactive; Scp-1 MG ctr: inactive

What do the screens show for `C[C@H](CO)N1C[C@H](C)[C@@H](CN(C)C(=O)Nc2ccccc2)Oc2c(NC(=O)c3ccncc3)cccc2C1=O`?
STEP inh: inactive; Scp-1 inhibitor: 88; LMPTP inh: inactive; DNMT1 inh: inactive; SUMO1 PPI mod: inactive; Scp1 confirm: inactive; Scp-1 MG ctr: inactive
